Our source for the MEC and IC50 values is ChEMBL document CHEMBL1126176, “Synthetic modification of a novel microbial ionophore: exploration of anticoccidial structure-activity relationships” (J Med Chem, 1992).

The structures appear in SMILES notation.

The species entered for assay [1] is Gallus gallus. Put plainly: Minimum concentration of the compound(ppm) in feed which provides control of Eimeria tenella lesions equivalent to noninfected, nonmedicated birds. Type of assay: functional. An outline of the steps: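 Drug is given continuously in feed to E. tenella-infected birds from 1 day before infection. Birds are killed 6 days after infection and lesions are scored. The value is the lowest feed level (ppm) giving lesion control equal to noninfected, nonmedicated birds.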

The species named for assay [2] is Gallus gallus. Description: In vitro concentration of compound to inhibit growth of Eimeria tenella by 50% […]. The assay is classed as functional, organism-based. A digest of the protocol:
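E. tenella grown in vitro with drug. Growth is compared with nonmedicated controls. The value is the drug concentration (ppm) that inhibits growth by 50%.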

In the case of `CO[C@@H]1[C@@H](O[C@H]2CC[C@H](OC)[C@@H](C)O2)[C@H](C)[C@@](O)(C(C)C(=O)[O-])O[C@H]1[C@H](C)[C@H]1O[C@@]2(CC[C@@](C)([C@H]3CC[C@@](C)([C@@H]4O[C@@H]([C@H]5O[C@](C)(O)[C@H](C)C[C@@H]5C)C[C@@H]4O[C@H]4CC[C@H](OC)[C@@H](C)O4)O3)O2)C[C@H](O)[C@H]1C.[Na+]` (stereo partly drawn), the MEC in assay [1] was determined as 7.5 p.p.m. In addition, in assay [2], the IC50 is listed as 0.03 p.p.m.

In the case of `CO[C@@H]1[C@@H](O[C@H]2CC[C@H](OC)[C@@H](C)O2)[C@H](C)[C@](CC(=O)[O-])(OC)O[C@H]1[C@H](C)[C@H]1O[C@@]2(CC[C@@](C)([C@H]3CC[C@@](C)([C@@H]4O[C@@H]([C@H]5O[C@](C)(O)[C@H](C)C[C@@H]5C)C[C@@H]4O[C@H]4CC[C@H](OC)[C@@H](C)O4)O3)O2)C[C@H](O)[C@H]1C.[Na+]`, the MEC in assay [1] is 120 p.p.m.

Take `CO[C@@H]1[C@@H](O[C@H]2CC[C@H](OC)[C@@H](C)O2)[C@H](C)[C@@](O)(CC(=O)[O-])O[C@H]1[C@H](C)[C@H]1O[C@@]2(CC[C@@](C)([C@H]3CC[C@@](C)([C@@H]4O[C@@H]([C@H]5O[C@](C)(OC)[C@H](C)C[C@@H]5C)C[C@@H]4O[C@H]4CC[C@H](OC)[C@@H](C)O4)O3)O2)C[C@H](O)[C@H]1C.[Na+]`: the MEC in assay [1] is reported as 50 p.p.m. This compound yielded an IC50 in assay [2] of 0.02 p.p.m.

Turning to `CO[C@@H]1[C@@H](O[C@H]2CC[C@H](OC)[C@@H](C)O2)[C@H](C)[C@@](O)(CC(=O)[O-])O[C@H]1[C@H](C)[C@H]1O[C@@]2(CC[C@@](C)([C@H]3CC[C@@](C)([C@@H]4O[C@@H]([C@@H](O)[C@@H](C)C[C@@H](C)C(C)(C)O)C[C@@H]4O[C@H]4CC[C@H](OC)[C@@H](C)O4)O3)O2)C[C@H](O)[C@H]1C.[Na+]`, the MEC in assay [1] is listed as greater than 120 p.p.m. Also, the IC50 in assay [2] is on record as 0.03 p.p.m.

Turning to `C=CCC(C(=O)[O-])[C@@]1(O)O[C@@H]([C@H](C)[C@H]2O[C@@]3(CC[C@@](C)([C@H]4CC[C@@](C)([C@@H]5O[C@@H]([C@H]6O[C@](C)(O)[C@H](C)C[C@@H]6C)C[C@@H]5O[C@H]5CC[C@H](OC)[C@@H](C)O5)O4)O3)C[C@H](O)[C@H]2C)[C@H](OC)[C@@H](O[C@H]2CC[C@H](OC)[C@@H](C)O2)[C@@H]1C.[Na+]` (stereo partly drawn), the MEC in assay [1] was 60 p.p.m. For the same compound, in assay [2], the IC50 was found to be 0.01 p.p.m.

For the compound `CCC(C(=O)[O-])[C@@]1(O)O[C@@H]([C@H](C)[C@H]2O[C@@]3(CC[C@@](C)([C@H]4CC[C@@](C)([C@@H]5O[C@@H]([C@H]6O[C@](C)(O)[C@H](C)C[C@@H]6C)C[C@@H]5O[C@H]5CC[C@H](OC)[C@@H](C)O5)O4)O3)C[C@H](O)[C@H]2C)[C@H](OC)[C@@H](O[C@H]2CC[C@H](OC)[C@@H](C)O2)[C@@H]1C.[Na+]` (stereo partly drawn), the MEC in assay [1] worked out at 30 p.p.m.

As for `CCCC(C(=O)[O-])[C@@]1(O)O[C@@H]([C@H](C)[C@H]2O[C@@]3(CC[C@@](C)([C@H]4CC[C@@](C)([C@@H]5O[C@@H]([C@H]6O[C@](C)(O)[C@H](C)C[C@@H]6C)C[C@@H]5O[C@H]5CC[C@H](OC)[C@@H](C)O5)O4)O3)C[C@H](O)[C@H]2C)[C@H](OC)[C@@H](O[C@H]2CC[C@H](OC)[C@@H](C)O2)[C@@H]1C.[Na+]` (stereo partly drawn), in assay [1], the MEC was 60 p.p.m. The compound also yielded an IC50 in assay [2] of 0.01 p.p.m.

On to `CO[C@@H]1[C@@H](O[C@H]2CC[C@H](OC)[C@@H](C)O2)[C@H](C)[C@@](O)(CC(=O)[O-])O[C@H]1[C@H](C)[C@H]1O[C@@]2(CC[C@@](C)([C@H]3CC[C@@](C)([C@@H]4O[C@@H]([C@@H](O)[C@@H](C)C[C@@H](C)[C@@H](C)O)C[C@@H]4O[C@H]4CC[C@H](OC)[C@@H](C)O4)O3)O2)C[C@H](O)[C@H]1C.[Na+]`, for which the MEC in assay [1] is on record as 80 p.p.m. The IC50 in assay [2] worked out at 0.05 p.p.m.

As for `CO[C@@H]1[C@@H](O)[C@H](C)[C@@](O)(CC(=O)[O-])O[C@H]1[C@H](C)[C@H]1O[C@@]2(CC[C@@](C)([C@H]3CC[C@@](C)([C@@H]4O[C@@H]([C@H]5O[C@](C)(O)[C@H](C)C[C@@H]5C)C[C@@H]4O)O3)O2)C[C@H](O)[C@H]1C.[Na+]`, the MEC in assay [1] is on record as greater than 50 p.p.m. In assay [2], this compound came in with an IC50 greater than 1 p.p.m.

On to `C#CCC(C(=O)[O-])[C@@]1(O)O[C@@H]([C@H](C)[C@H]2O[C@@]3(CC[C@@](C)([C@H]4CC[C@@](C)([C@@H]5O[C@@H]([C@H]6O[C@](C)(O)[C@H](C)C[C@@H]6C)C[C@@H]5O[C@H]5CC[C@H](OC)[C@@H](C)O5)O4)O3)C[C@H](O)[C@H]2C)[C@H](OC)[C@@H](O[C@H]2CC[C@H](OC)[C@@H](C)O2)[C@@H]1C.[Na+]` (stereo in doubt; 2e), for which the MEC in assay [1] is given as greater than 60 p.p.m.

Turning to `C#CCC(C(=O)[O-])[C@@]1(O)O[C@@H]([C@H](C)[C@H]2O[C@@]3(CC[C@@](C)([C@H]4CC[C@@](C)([C@@H]5O[C@@H]([C@H]6O[C@](C)(O)[C@H](C)C[C@@H]6C)C[C@@H]5O[C@H]5CC[C@H](OC)[C@@H](C)O5)O4)O3)C[C@H](O)[C@H]2C)[C@H](OC)[C@@H](O[C@H]2CC[C@H](OC)[C@@H](C)O2)[C@@H]1C.[Na+]` (stereo in doubt; 2f), the MEC in assay [1] is reported as 60 p.p.m. For the same compound, in assay [2], the IC50 came to 0.01 p.p.m.

As for `CO[C@@H]1[C@@H](O[C@H]2CC[C@H](OC)[C@@H](C)O2)[C@H](C)[C@@](O)(CC(=O)[O-])O[C@H]1[C@H](C)[C@H]1O[C@@]2(CC[C@@](C)([C@H]3CC[C@@](C)([C@@H]4O[C@@H]([C@H]5O[C@](C)(O)[C@H](C)C[C@@H]5C)C[C@@H]4O[C@H]4CC[C@H](OC)[C@@H](C)O4)O3)O2)C[C@H](O)[C@H]1C.[Na+]` [IONOPHORE], the MEC in assay [1] was 15 p.p.m. Further, the IC50 in assay [2] came to 0.03 p.p.m.

As to `CO[C@@H]1[C@@H](O)[C@H](C)[C@@](O)(CC(=O)[O-])O[C@H]1[C@H](C)[C@H]1O[C@@]2(CC[C@@](C)([C@H]3CC[C@@](C)([C@@H]4O[C@@H]([C@H]5O[C@](C)(O)[C@H](C)C[C@@H]5C)C[C@@H]4O[C@H]4CC[C@H](OC)[C@@H](C)O4)O3)O2)C[C@H](O)[C@H]1C.[Na+]` [SEMDURAMICIN SODIUM], in assay [1], the MEC was found to be 25 p.p.m. In assay [2], this compound came in with an IC50 of 0.03 p.p.m.
